Test system: xenograft tumors of murine glioma GL261 cells
Assay: GL261 xenograft tumor model
Assay type: in vivo, C57BL/6 mice
How it was run: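 About 3 × 10⁶ GL261 cells implanted subcutaneously at the left scapula of male C57BL/6 mice (6–8 weeks). At 100–300 mm³, mice randomized (n = 7/group). Vehicle (0.5% methylcellulose) oral daily. TMZ 100 mg/kg oral every 2 days, alone or with 50 mg/kg. Endpoint: tumour weight; body weight; CD31 immunohistochemistry (1:200) on 4 μm paraffin sections.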

Cn1nnc2c(C(N)=O)ncn2c1=O [TMZ, temozolomide]
body weight (GL261 xenograft mice, vs control (co-treatment vs TMZ group)): significantly decreased
tumor inhibition rate (TMZ only, 100 mg/kg oral every 2 days): 34.15%

Source: article PMC7016295 (Acta Pharmaceutica Sinica. B, 2019)
